High-throughput results (PubChem BioAssay)
MC4R antagonist = antagonists of human melanocortin 4 receptor (MC4R) | MC4R-expressing cells, MTII-stimulated cAMP, LANCE TR-FRET | inhibition, % at 6.5 µM | actives 0.48% (n = 360,000) | AID 540295;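 active = inhibition above its plate's cutoff, the mean of tested wells on that plate plus 3 SD, cut at about 29% in these data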;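 also: 0% = Melanotan II alone and 100% = Melanotan II plus saturating MCL0020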
Target sequence (P32245 whole entry, looked up): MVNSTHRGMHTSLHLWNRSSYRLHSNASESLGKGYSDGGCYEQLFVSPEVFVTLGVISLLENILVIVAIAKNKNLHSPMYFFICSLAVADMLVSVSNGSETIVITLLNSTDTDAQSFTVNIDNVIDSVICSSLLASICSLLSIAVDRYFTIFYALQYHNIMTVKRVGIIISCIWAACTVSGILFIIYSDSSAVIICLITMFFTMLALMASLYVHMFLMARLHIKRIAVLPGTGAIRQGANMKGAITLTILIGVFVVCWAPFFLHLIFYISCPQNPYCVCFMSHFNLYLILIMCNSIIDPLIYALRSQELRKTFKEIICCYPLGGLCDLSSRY
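System: U2OS-MC4R stable cell line; Technique: Eu-cAMP/anti-cAMP TR-FRET, emission 671 nm; Repeats: single well per compound; Also added: Melanotan II; Dosing: one concentration, 6.5 µM nominal; Schedule: 30-min compound, 1-h challenge, 1-h detection, room temperature.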
MC4R barr agon = activates human MC4R beta-arrestin recruitment. P32245. U2OS MC4R beta-arrestin complementation, luminescence; percent of melanotan II response, DMSO zero. activation, % at 8.9 µM. actives 0.98% (n = 360,000);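 active = activation above a per-plate cutoff, the mean activation of sample wells on that plate plus 3 SD, cut at about 8% in these data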
SMARCA2 activ = increases SMARCA2 function in MMTV reporter cells | activation, % at 9.1 µM | MG213 cells, MMTV-luciferase reporter, dexamethasone, overnight | actives 1% (n = 370,000); in the data active = activation above about 7.8%;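 also: 0% = vehicle wells and 100% = reference activator wells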
F508del corr = correctors of CFTR F508del function in bronchial epithelial cells. CFBE cells, YFP halide quenching; stimulated with forskolin plus potentiator P3; % fluorescence drop versus neutral controls. activity (quench increase), % at 7.58 µM. actives 0.36% (n = 350,000). AID 720511;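 active = mean added fluorescence quench of at least 8% versus neutral control, with both replicates also reaching 8%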;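 also: cells transiently co-express mutant CFTR-F508del with the halide-sensitive YFP; corrector assay measuring rescue of mutant channel to the surface after 24 h compound exposure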
MC4R barr conf = human MC4R beta-arrestin agonism confirmation; AID 602192; actives 31% (n = 2,400); activation, % at 8.9 µM; U2OS MC4R beta-arrestin recruitment, luminescence; scaled DMSO 0%, Melanotan II 100%; shares compounds with MC4R barr agon;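 active = mean activation across replicates above the hit cutoff set in the earlier primary screen, cut at about 8% in these data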
MOR-DOR barr ag = OPRM1-OPRD1 heterodimer agonism counter-screen; shares compounds with MC4R barr agon; U2OS PathHunter beta-arrestin, beta-gal luminescence; percent of deltorphin B response, DMSO zero; activation, % at 9.2 µM; actives 5.8% (n = 2,400); AID 602194;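 active = mean activation across replicates exceeds the hit threshold derived in the earlier primary screen, cut at about 18% in these data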;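 also: 100% = deltorphin B at 0.9 µM final and 0% = DMSO alone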
* = called active by the depositor; . = not tested or not shown. Sampled rows, rich in hits. Any-hit rate of the full collection: about 2.1%.

SMILES	MC4R antagonist	MC4R barr agon	SMARCA2 activ	F508del corr	MC4R barr conf	MOR-DOR barr ag
Cc1noc(C)c1NC(=O)Nc1ccc2c(c1)C(=O)N([C@@H](C)CO)C[C@@H](C)[C@H](CN(C)S(=O)(=O)c1ccc(Cl)cc1)OCCCC[C@@H](C)O2	.	.	.	3.6	.	.
CC(CCc1ccccc1)NC(=O)c1ccc(NC(=O)c2ccc(Cl)cc2Cl)cc1 (configuration not stated)	1.1	9.9*	-1.5	0.6	6.8	5.8
O=C(CCCCCNc1nc(=S)[nH]c2ccccc12)NCc1ccccc1Cl	.	.	0.8	-0.9	.	.
O=C(CN1CCN(c2ccccc2)CC1)NC(=O)NCc1ccccc1	5.5	14.3*	0.7	3.6	5.3	2.4
C=C(C)CNC(=S)NNC(=O)CCn1c2ccc(Cl)cc2c2cc(Cl)ccc21	-0.6	10.8*	-2.6	-0.1	6.3	2.7
CC=Cc1ccc2n(c1=O)C[C@H]1[C@H](CO)[C@@H](C(=O)NCC3CC3)N(CCC)[C@@H]21 (mixture of isomers)	.	.	.	0.9	.	.
COc1ccc(N2CCN(c3cc(C)c4ccccc4n3)CC2)cc1	-1.9	16.1*	0.4	2.8	0.3	3.8
CSc1nc(-c2ccccc2)c(C#N)c(=O)[nH]1	21.4	1.5	0.8	-0.8	.	.
O=C(NN=Cc1ccc2c(c1)CCC2)c1cccc([N+](=O)[O-])c1	0.6	22.1*	0.0	-3.6	12.5*	9.8
C/C(=N\N=C(/N)SC1CC(=O)N(c2ccccc2)C1=O)c1cccs1 (configuration not stated)	4.9	-0.5	-2.2	.	.	.
O=C(NC(=S)Nc1nc(-c2ccccc2)cs1)c1cccs1	11.6	11.4*	1.3	-3.3	-0.1	0.7
N#CC1(NC(=O)CN2C(=O)c3ccccc3C2=O)CCCCC1	1.3	-2.0	-2.8	-0.6	.	.
CCN1[C@@H]2Cn3c(ccc(-c4cccnc4)c3=O)[C@H]1[C@@H](C(=O)NCc1ccccc1)[C@@H]2CO	.	.	.	-0.4	.	.
NC(c1ccccc1)c1csc(NC(=O)Nc2ccccc2Oc2ccccc2)n1 (configuration not stated)	-3.6	23.4*	-3.2	0.0	35.1*	13.4
N#Cc1c(-c2ccccc2)nc(-c2ccccc2)nc1N1CCOCC1	2.1	2.5	0.2	.	.	.
COc1cccc(-c2ccc(C#N)c(OC(=O)c3ccc(Cl)cc3)n2)c1	12.0	-2.3	-0.7	.	.	.
C[C@@H](NC(=O)C[C@H]1C[C@@H]2c3cc(NC(=O)C4CCOCC4)ccc3O[C@@H]2[C@H](CO)O1)c1ccccc1	.	.	.	-1.1	.	.
COc1ccc(NC(=O)c2cc(-c3ccc(C)cc3O)n[nH]2)c(OC)c1	15.5	10.0*	-2.3	1.0	-2.1	3.9
N#Cc1c(NC(=O)CSc2nnc(-c3ccccc3)o2)sc2c1CCCC2	4.2	23.0*	.	0.3	4.1	2.5
Cc1ccc(C(=O)NCCc2nnc(SCC(=O)Nc3nc(-c4ccccc4)cs3)n2C)cc1	-4.3	21.0*	3.5	.	8.9*	3.1
CCN1CCN(CCNC(=O)c2ccc(/C=C3\Sc4ccccc4N(Cc4ccccc4F)C3=O)cc2)CC1	0.6	12.2*	-1.7	1.9	16.9*	3.2
CCN(CCNCC(O)COc1ccccc1C(C)C)c1cccc(C)c1 (configuration not stated)	7.7	16.3*	-2.5	2.4	12.2*	11.9
Cc1ccnc(Nc2nc(-c3ccc(O)cc3O)cs2)c1	7.8	17.7*	2.0	-0.7	13.2*	8.2
Cc1ccc(-c2csc(NC(=O)CSc3ncn(-c4ccccc4)n3)n2)cc1	-2.7	11.4*	-2.6	.	4.6	5.1
C=CC[C@@H](CC(=O)N[C@H](CO)Cc1ccccc1)C(=O)N[C@H](COC(=O)[C@H](CC=C)CC(=O)OC(C)(C)C)Cc1c[nH]c2ccccc12	16.9	-1.4	0.0	-1.5	.	.
SMILES	MC4R antagonist	MC4R barr agon	SMARCA2 activ	F508del corr	MC4R barr conf	MOR-DOR barr ag
COc1cccc(CN2CC3(C2)CN(C(=O)C2CC2)[C@H](CO)c2c3c3ccc(OC)cc3n2C)c1	.	.	.	2.9	.	.
Cc1ccc(C(=O)NC(=S)Nc2ccc(NC(=O)c3cccs3)cc2)cc1[N+](=O)[O-]	4.4	29.2*	0.3	.	5.0	8.1
OC(c1cccc(F)c1)c1ncc(-c2ccc(Oc3ccccc3)cc2)[nH]1 (configuration not stated)	17.4	10.1*	-5.9	0.7	4.4	9.8
O=C(Nc1cccc(C(F)(F)F)c1)c1csc(-c2ccncc2)n1	8.5	0.3	0.1	5.1	.	.
CCCOc1c(Br)cc(C(=O)OCC(=O)NC(=O)c2cccn2C)cc1OC	0.8	18.4*	1.8	2.4	8.6*	7.4
CC(=O)Nc1ccc(NC(=S)NC(=O)c2ccc(-c3ccccc3)cc2)cc1	6.3	36.2*	-1.5	0.2	3.7	5.7
CC(C)NC(=O)N(C)C[C@H]1Oc2ncc(C#Cc3ccc(F)cc3)cc2C(=O)N([C@H](C)CO)C[C@@H]1C	.	.	.	0.3	.	.
Nc1ccc(C(=O)NNC(=O)C2COc3ccccc3O2)cc1[N+](=O)[O-] (configuration not stated)	6.9	-3.1	-2.8	-2.5	.	.
Nc1nonc1-n1nnc(C(=O)N/N=C/c2ccc3c(c2)OCO3)c1-c1ccccc1	22.8	-0.7	0.9	-0.3	.	.
CC(C)NC(=O)Nc1cccc2c1O[C@@H](CN(C)C(=O)Nc1ccc3c(c1)OCO3)[C@@H](C)CN([C@H](C)CO)C2=O	.	.	.	0.7	.	.
CC(=O)c1cc2c(cc1NC(=O)CN1CCN(c3cccc(C(F)(F)F)c3)CC1)OCO2	3.4	16.3*	-1.9	.	-1.8	3.1
COc1ccc(OC)c(NC(=O)COC(=O)c2cc3c(s2)CCC3)c1	12.1	20.4*	-0.8	1.6	7.0	6.5
O=C(NC(=S)Nc1nc(-c2ccccc2)cs1)c1cncc(Br)c1	4.6	21.8*	0.9	0.1	5.7	0.6
COc1ccc(NC(=O)Nc2ccc3c(c2)CC(=O)N([C@@H](C)CO)C[C@@H](C)[C@@H](CN(C)S(=O)(=O)c2cn(C)cn2)O3)cc1	.	.	.	-0.3	.	.
O=C(Nc1ccc2nn(-c3ccccc3)nc2c1)c1ccc2c(c1)OCCO2	3.7	3.6	-0.8	.	.	.
CCOC(=O)c1sc2nc(NC(=O)C(C)(C)C)sc2c1C	16.3	10.0*	-0.5	-1.4	-0.3	8.3
CCCCNc1c(-c2ccc(OC)c(SC3CCCCC3)c2)nc2cc(C)ccn12	18.2	-1.9	-0.8	5.4	.	.
O=C(N[C@@H]1CC[C@@H](CCn2cc(C3CCCCC3)nn2)O[C@@H]1CO)c1cccnc1	.	.	.	2.1	.	.
